Laboratory results from ChEMBL document CHEMBL1123645, “Phenylephrine derivatives as leukotriene D4 antagonists” (J Med Chem, 1987).
Each block holds one compound with its values, some of them ahead of it. The source made the active and inactive calls. The rule behind the calls is not given here.

Experiments:
[1] = target: Cysteinyl leukotriene receptor (Homo sapiens) (UniProt Q9Y271+Q9NS75); assay: Inhibition of Ovalbumin (OA) induced bronchospasm in the guinea pig when administered intraduodenally (50 mg/kg); type: functional, organism-based; conditions: Cavia porcellus; target entry is the homologue from another species
How it was run: (§1)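 Guinea pig bronchoconstriction induced by LTD4 or by ovalbumin. Antagonist was given intraduodenally 10 min before the agonist. […] Single-dose lines give percent inhibition at the stated id dose.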

Cavia porcellus [2] = assay: Inhibition of LTD4 (leukotriene) induced bronchospasm in the guinea pig when administered perorally (50 mg/kg)
Cavia porcellus [3] = assay: Inhibition of LTD4 (leukotriene) induced bronchospasm in the guinea pig when administered intraduodenally (50 mg/kg)
Cavia porcellus [4] = assay: Inhibition of LTD4 (leukotriene) induced bronchospasm in the guinea pig when administered perorally (50 mg/kg); remark: listed apart in the source
Cavia porcellus [5] = assay: Inhibition of LTD4 (leukotriene) induced bronchospasm in the guinea pig when administered intraduodenally at 25 mg/kg
Cavia porcellus [6] = assay: Inhibition of Ovalbumin (OA) induced bronchospasm in the guinea pig when administered intraduodenally at 25 mg/kg; type: functional; conditions: route intraduodenal; how it was run: as §1
Cavia porcellus [7] = assay: Inhibition of LTD4 (leukotriene) induced bronchospasm in the guinea pig when administered intraduodenally (50 mg/kg); type: functional; how it was run: as §1
Cavia porcellus [8] = assay: Inhibition of Ovalbumin (OA) induced bronchospasm in the guinea pig when administered perorally at 25 mg/kg; type: functional; conditions: route oral
How it was run: (§2)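 Guinea pig bronchoconstriction induced by LTD4 or by ovalbumin. Antagonist was dosed orally to awake animals 120 min before the agonist, which is 95 min before anesthetic. […] Single-dose lines give percent inhibition at the stated oral dose.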

Cavia porcellus [9] = assay: Antagonist activity was determined by the ability to inhibit of ovalbumin induced bronchospasm when administered intraduodenally with respect to LY-171883 compound; type: functional; conditions: intraduodenal; how it was run: as §1
Cavia porcellus [10] = assay: Antagonist activity was determined by the ability to inhibit of ovalbumin induced bronchospasm when administered perorally with respect to LY-171883 compound; type: functional; conditions: po; how it was run: as §2
Cavia porcellus [11] = assay: Relative inhibitory potency against LTD4 (leukotriene D4) induced bronchospasm when administered intraduodenally with respect to LY-171883 compound; type: functional
Cavia porcellus [12] = assay: Relative inhibitory potency against LTD4 (leukotriene D4) induced bronchospasm when administered perorally with respect to LY-171883 compound; type: functional
Cavia porcellus [13] = assay: Relative inhibitory potency against ovalbumin induced bronchospasm when administered intraduodenally with respect to LY-171883 compound; type: functional
Cavia porcellus [14] = assay: Relative inhibitory potency against ovalbumin induced bronchospasm when administered perorally with respect to LY-171883 compound; type: functional
Cavia porcellus [15] = assay: Antagonist activity was determined by the ability to inhibit of LTD4 (leukotriene D4) induced bronchospasm when administered intraduodenally with respect to LY-171883 compound; type: functional; conditions: intraduodenal; how it was run: as §1
Cavia porcellus [16] = assay: Antagonist activity was determined by the ability to inhibit of LTD4 (leukotriene D4) induced bronchospasm when administered perorally with respect to LY-171883 compound; type: functional; conditions: po; how it was run: as §2
Cavia porcellus [17] = species: Cavia porcellus; assay: Antagonist activity towards LTD4-induced contraction of isolated guinea pig; type: functional
How it was run: (§3)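 Guinea pig tracheal spirals stretched to near-optimal length and equilibrated 1.5 h, washed every 15 min. Indomethacin (5 μM) was present in all tissues. Cumulative LTD4 dose-response curves were recorded isometrically via force transducers. Paired proximal/distal strips from one animal got solvent control or drug. Values are negative log, mean ± SEM, and were compared by Student's t test.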

Cavia porcellus [18] = species: Cavia porcellus; assay: relative potency antagonist on LTD4-induced contraction of isolated guinea pig trachea; type: functional; how it was run: as §3
Cavia porcellus [19] = assay: Antagonist activity was determined by the ability to inhibit of LTD4 (leukotriene D4) induced bronchospasm when administered perorally with respect to REV-5901 compound; type: functional; conditions: po; how it was run: as §2
Cavia porcellus [20] = assay: Antagonist activity was determined by the ability to inhibit of ovalbumin induced bronchospasm when administered intraduodenally with respect to REV-5901 compound; type: functional; conditions: intraduodenal; how it was run: as §1
Cavia porcellus [21] = assay: Antagonist activity was determined by the ability to inhibit of ovalbumin induced bronchospasm when administered perorally with respect to REV-5901 compound; type: functional; conditions: po; how it was run: as §2
Cavia porcellus [22] = assay: Relative inhibitory potency against LTD4 (leukotriene D4) induced bronchospasm when administered intraduodenally with respect to REV-5901 compound; type: functional
Cavia porcellus [23] = assay: Relative inhibitory potency against LTD4 (leukotriene D4) induced bronchospasm when administered perorally with respect to REV-5901 compound; type: functional
Cavia porcellus [24] = assay: Antagonist activity was determined by the ability to inhibit of LTD4 (leukotriene D4) induced bronchospasm when administered intraduodenally with respect to REV-5901 compound; type: functional; conditions: intraduodenal; how it was run: as §1
Cavia porcellus [25] = assay: Relative inhibitory potency against ovalbumin induced bronchospasm when administered perorally with respect to LY-171,883 compound
Cavia porcellus [26] = assay: Inhibition of Ovalbumin (OA) induced bronchospasm in the guinea pig when administered intraduodenally at 25 mg/kg; NA means not active; type: functional, organism-based; design: dose 25 mg/kg; how it was run: as §1
Cavia porcellus [27] = assay: Inhibition of LTD4 (leukotriene) induced bronchospasm in the guinea pig when administered intraduodenally (50 mg/kg); Not active; type: functional, organism-based; how it was run: as §1
Cavia porcellus [28] = assay: Inhibition of LTD4 (leukotriene) induced bronchospasm in the guinea pig when administered perorally (50 mg/kg); NA means not active; type: functional, organism-based; how it was run: as §2
Cavia porcellus [29] = assay: Inhibition of LTD4 (leukotriene) induced bronchospasm in the guinea pig when administered intraduodenally (50 mg/kg) NA means not active; type: functional, organism-based; how it was run: as §1
Cavia porcellus [30] = assay: Antagonist activity was determined by the ability to inhibit of ovalbumin induced bronchospasm when administered per orally; type: functional; conditions: po; how it was run: as §2
Cavia porcellus [31] = assay: Inhibition of Ovalbumin (OA) induced bronchospasm in the guinea pig when administered perorally (50 mg/kg); type: functional; how it was run: as §2
Cavia porcellus [32] = assay: Antagonist activity was determined by the ability to inhibit of ovalbumin induced bronchospasm when administered intraduodenally; type: functional; conditions: intraduodenal; how it was run: as §1
Cavia porcellus [33] = assay: Relative inhibitory potency against LTD4 (leukotriene D4) induced bronchospasm when administered intraduodenally; type: functional
Cavia porcellus [34] = assay: Relative inhibitory potency against LTD4 (leukotriene D4) induced bronchospasm when administered per orally; type: functional
Cavia porcellus [35] = assay: Relative inhibitory potency against ovalbumin induced bronchospasm when administered intraduodenally; type: functional
Cavia porcellus [36] = assay: Relative inhibitory potency against ovalbumin induced bronchospasm when administered per orally; type: functional
Cavia porcellus [37] = assay: Antagonist activity was determined by the ability to inhibit of LTD4 (leukotriene D4) induced bronchospasm when administered intraduodenally; type: functional; conditions: intraduodenal; how it was run: as §1
Cavia porcellus [38] = assay: Antagonist activity was determined by the ability to inhibit of LTD4 (leukotriene D4) induced bronchospasm when administered per orally; type: functional; conditions: po; how it was run: as §2
Cavia porcellus [39] = species: Cavia porcellus; assay: relative potency antagonist on LTD4-induced contraction of isolated guinea pig; type: functional; how it was run: as §3
[40] = target: Cyclooxygenase (Rattus norvegicus); assay: Ability to inhibit Prostaglandin G/H synthase in rat
Cavia porcellus [41] = assay: Inhibition of LTD4 (leukotriene) induced bronchospasm in the guinea pig when administered perorally at 25 mg/kg; NA means not active; type: functional, organism-based; design: dose 25 mg/kg; how it was run: as §2

Chain of Cysteinyl leukotriene receptor (Homo sapiens) (Q9NS75 whole entry, looked up): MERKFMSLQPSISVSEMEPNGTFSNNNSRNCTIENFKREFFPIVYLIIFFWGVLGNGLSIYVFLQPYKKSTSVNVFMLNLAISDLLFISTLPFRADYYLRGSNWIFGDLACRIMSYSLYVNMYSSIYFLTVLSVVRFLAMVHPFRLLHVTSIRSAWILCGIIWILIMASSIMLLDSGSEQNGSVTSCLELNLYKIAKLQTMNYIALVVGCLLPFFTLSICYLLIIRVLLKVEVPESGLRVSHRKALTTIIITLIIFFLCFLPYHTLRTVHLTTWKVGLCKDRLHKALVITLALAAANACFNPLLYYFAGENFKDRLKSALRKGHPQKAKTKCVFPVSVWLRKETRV
Chain of Cysteinyl leukotriene receptor (Homo sapiens) (Q9Y271 whole entry, looked up): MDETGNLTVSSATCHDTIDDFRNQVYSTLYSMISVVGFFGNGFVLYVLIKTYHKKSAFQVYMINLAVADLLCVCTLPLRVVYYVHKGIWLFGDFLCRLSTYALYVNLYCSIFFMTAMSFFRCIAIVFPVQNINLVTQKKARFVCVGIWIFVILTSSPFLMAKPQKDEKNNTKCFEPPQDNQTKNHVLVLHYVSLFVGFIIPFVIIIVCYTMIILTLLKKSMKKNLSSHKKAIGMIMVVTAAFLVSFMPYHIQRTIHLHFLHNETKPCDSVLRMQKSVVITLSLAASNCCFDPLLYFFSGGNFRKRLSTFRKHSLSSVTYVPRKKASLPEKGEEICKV

Structure (SMILES): CCC(=O)N(C)C[C@H](O)c1cccc(OCc2nc3ccccc3n2C)c1
inhibition [1]: 66%
inhibition (Cavia porcellus [2]): 13%
inhibition (Cavia porcellus [3]): 51%

Structure (SMILES): CNC(=O)N(C)CC(O)c1cccc(OCc2ccc3ccccc3n2)c1 (configuration not stated)
inhibition in vivo at 25 mg/kg (Cavia porcellus [6]): 95%
pInhibition (Cavia porcellus [7]): 92%

Structure (SMILES): O=S(=O)(NCC(O)c1cccc(OCc2ccc3ccccc3n2)c1)C(F)(F)F (configuration not stated)
inhibition in vivo at 25 mg/kg (Cavia porcellus [6]): 29%
inhibition in vivo at 25 mg/kg (Cavia porcellus [8]): -53%
inhibition (Cavia porcellus [5]): 83%

Structure (SMILES): CCCc1c(OCCCCc2nnn[nH]2)ccc(C(C)=O)c1O [TOMELUKAST]
ED50 (Cavia porcellus [9]): 19 mg/kg
ED50 (Cavia porcellus [10]): 38 mg/kg
Potency (Cavia porcellus [11]): 1
Potency (Cavia porcellus [12]): 1
Potency (Cavia porcellus [13]): 1
Potency (Cavia porcellus [14]): 1
ED50 (Cavia porcellus [15]): 6 mg/kg
ED50 (Cavia porcellus [16]): 32 mg/kg
pkb (Cavia porcellus [17]): 6.55
Potency (Cavia porcellus [18]): 1

Structure (SMILES): C#CCN(C)C[C@H](O)c1cccc(OCc2ccc3ccccc3n2)c1
inhibition (Cavia porcellus [5]): 41%

Structure (SMILES): CCN(CC)C(=O)N(C)CC(=O)c1cccc(OCc2ccc3ccccc3n2)c1
inhibition (Cavia porcellus [3]): 26%

Structure (SMILES): CCCCCC(O)c1cccc(OCc2ccc3ccccc3n2)c1 (configuration not stated) [REV-5901]
ED50 (Cavia porcellus [19]): 52 mg/kg
ED50 (Cavia porcellus [20]): 47 mg/kg
ED50 (Cavia porcellus [21]): 87 mg/kg
Potency (Cavia porcellus [22]): 8.5
Potency (Cavia porcellus [23]): 1.6
ED50 (Cavia porcellus [24]): 51 mg/kg
pkb (Cavia porcellus [17]): 5.64
Potency (Cavia porcellus [18]): 8
Potency (Cavia porcellus [25]): 2.3

Structure (SMILES): O=C(NCC(O)c1cccc(OCc2ccc3ccccc3n2)c1)c1ccccc1 (configuration not stated)
inhibition (Cavia porcellus [5]): 18%

Structure (SMILES): CN1CC(c2cccc(OCc3ccc4ccccc4n3)c2)OC1=S (configuration not stated)
inhibition (Cavia porcellus [27]): inactive

Structure (SMILES): CCNC(=O)O[C@@H](CN(C)C(=O)N(CC)CC)c1cccc(OCc2ccc3ccccc3n2)c1
inhibition [1]: 80%
inhibition (Cavia porcellus [28]): inactive
inhibition (Cavia porcellus [3]): 54%

Structure (SMILES): CN1CC(c2cccc(OCc3nc4ccccc4s3)c2)OC1=O (configuration not stated)
inhibition (Cavia porcellus [29]): inactive

Structure (SMILES): O=C(NCC(O)c1cccc(OCc2ccc3ccccc3n2)c1)c1cccs1 (configuration not stated)
inhibition (Cavia porcellus [41]): inactive
inhibition (Cavia porcellus [5]): 82%

The next lines start with results.

inhibition (Cavia porcellus [4]): inactive
inhibition (Cavia porcellus [5]): 77%
Structure (SMILES): c1cc(OCc2ccc3ccccc3n2)cc(C2CN=C(c3ccncc3)O2)c1 (configuration not stated)

inhibition (Cavia porcellus [5]): 66%
Structure (SMILES): O=C1NCC(c2cccc(OCc3ccc4ccccc4n3)c2)O1 (configuration not stated)

inhibition (Cavia porcellus [5]): 11%
Structure (SMILES): c1ccc(C2=NCC(c3cccc(OCc4ccc5ccccc5n4)c3)O2)cc1 (configuration not stated)

inhibition (Cavia porcellus [3]): 92%
Structure (SMILES): c1ccc(C2=NCC(c3cccc(OCc4ccc5ccccc5n4)c3)O2)nc1 (configuration not stated)
inhibition in vivo at 25 mg/kg (Cavia porcellus [6]): 87%

inhibition (Cavia porcellus [3]): 99%
Structure (SMILES): CN1C[C@H](c2cccc(OCc3ccc4ccccc4n3)c2)OC1=O
inhibition (Cavia porcellus [26]): inactive

inhibition (Cavia porcellus [5]): 77%
Structure (SMILES): CCOC(=O)CC1=NCC(c2cccc(OCc3ccc4ccccc4n3)c2)O1 (configuration not stated)

inhibition (Cavia porcellus [3]): 41%
Structure (SMILES): c1cc(OCc2ccc3ccccc3n2)cc(C2CN=C(c3cccs3)O2)c1 (configuration not stated)

inhibition [1]: 56%
IC50 [40]: > 100 µM
inhibition (Cavia porcellus [2]): 56%
inhibition (Cavia porcellus [3]): 91%
Structure (SMILES): CN1C[C@@H](c2cccc(OCc3ccc4ccccc4n3)c2)OC1=O
ED50 (Cavia porcellus [30]): 95 mg/kg
Inhibition (Cavia porcellus [31]): 56%
ED50 (Cavia porcellus [32]): 42 mg/kg
Potency (Cavia porcellus [33]): 2
Potency (Cavia porcellus [34]): 1.1
Potency (Cavia porcellus [35]): 2.2
Potency (Cavia porcellus [36]): 2.5
ED50 (Cavia porcellus [37]): 12 mg/kg
ED50 (Cavia porcellus [38]): 36 mg/kg
Potency (Cavia porcellus [39]): 3
pkb (Cavia porcellus [17]): 6.09
